Reference: ChEMBL document CHEMBL3124921, “Discovery of nitropyridine derivatives as potent HIV-1 non-nucleoside reverse transcriptase inhibitors via a structure-based core refining approach” (Eur J Med Chem, 2014)

Tested on: not listed separately
Test: Selectivity index, ratio of CC50 for human MT4 cells to EC50 for HIV-2 ROD infected in human MT4 cells
Type: toxicity, cell-based
Settings: read-out: Ratio CC50/EC50
Method in brief: (§1)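 MT-4 cells are seeded at 6 × 10⁵ cells/mL. Serial fivefold compound dilutions go into two triplicate series, one mock-infected and one virus-infected. After 5 days, viability is read by MTT reduction to formazan, with absorbance at 540 and 690 nm. EC50 comes from infected wells and CC50 from mock-infected wells. SI = CC50/EC50.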
N#Cc1ccc(Nc2cc(Oc3c(F)cc(F)cc3F)c([N+](=O)[O-])cn2)cc1 gave a selectivity ratio of under 1. Compound N#Cc1ccc(Nc2cc(Oc3c(Br)cc(Br)cc3Br)c([N+](=O)[O-])cn2)cc1 has a selectivity ratio of under 1. With N#Cc1ccc(Nc2cc(Oc3c(Cl)cc(Cl)cc3Cl)c([N+](=O)[O-])cn2)cc1 the selectivity ratio was under 1. Work on N#Cc1ccc(Nc2cc(Oc3c(Cl)cccc3Cl)c([N+](=O)[O-])cn2)cc1 yielded a selectivity ratio of under 1. For Cc1cccc(C)c1Nc1cc(Nc2ccc(C#N)cc2)ncc1[N+](=O)[O-], the selectivity ratio was under 1. Compound Cc1cn([C@H]2C[C@H](N=[N+]=[N-])[C@@H](CO)O2)c(=O)[nH]c1=O [ZIDOVUDINE] has a selectivity ratio of over 7720. Cc1cc(Cl)cc(C)c1Oc1cc(Nc2ccc(C#N)cc2)ncc1[N+](=O)[O-] gave a selectivity ratio of under 1. Work on Cc1cc(C#N)cc(C)c1Oc1cc(Nc2ccc([N+](=O)[O-])cc2)ncc1[N+](=O)[O-] yielded a selectivity ratio of under 1.

Tested on: not listed separately
Test: Selectivity index, ratio of CC50 for human MT4 cells to EC50 for wild type HIV-1 3B infected in human MT4 cells
Type: toxicity, cell-based
Settings: read-out: Ratio CC50/EC50
Method in brief: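 HIV-1 IIIB is added at 100–300 CCID50 per well to MT-4 cells seeded at 6 × 10⁵ cells/mL. Fivefold serial compound dilutions are run in triplicate, with a parallel mock-infected series for cytotoxicity. MTT viability is read at 540 and 690 nm after 5 days. SI = CC50 (mock-infected) / EC50 (infected).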
O=C1Nc2ccc(Cl)cc2[C@@](C#CC2CC2)(C(F)(F)F)O1 [EFAVIRENZ] showed a selectivity ratio of over 1110. In the case of N#Cc1ccc(Nc2cc(Oc3c(F)cc(F)cc3F)c([N+](=O)[O-])cn2)cc1, the selectivity ratio is reported as 5. N#Cc1ccc(Nc2cc(Oc3c(Br)cc(Br)cc3Br)c([N+](=O)[O-])cn2)cc1 gave a selectivity ratio of 65. For N#Cc1ccc(Nc2cc(Oc3c(Cl)cc(Cl)cc3Cl)c([N+](=O)[O-])cn2)cc1, the selectivity ratio was 97. Work on N#Cc1ccc(Nc2cc(Oc3c(Cl)cccc3Cl)c([N+](=O)[O-])cn2)cc1 yielded a selectivity ratio of 44. Cc1cccc(C)c1Nc1cc(Nc2ccc(C#N)cc2)ncc1[N+](=O)[O-] gave a selectivity ratio of under 1. For Cc1cn([C@H]2C[C@H](N=[N+]=[N-])[C@@H](CO)O2)c(=O)[nH]c1=O [ZIDOVUDINE], the selectivity ratio was over 12500. Work on Cc1cc(Cl)cc(C)c1Oc1cc(Nc2ccc(C#N)cc2)ncc1[N+](=O)[O-] yielded a selectivity ratio of 70. With Cc1cc(C#N)cc(C)c1Oc1cc(Nc2ccc([N+](=O)[O-])cc2)ncc1[N+](=O)[O-] the selectivity ratio was 200. With CC(C)Nc1cccnc1N1CCN(C(=O)c2cc3cc(NS(C)(=O)=O)ccc3[nH]2)CC1 [DELAVIRDINE] the selectivity ratio was over 71.

Tested on: not listed separately
Test: Selectivity index, ratio of CC50 for human MT4 cells to EC50 for HIV-1 RES056 harboring reverse transcriptase K103N/Y181C double mutant infected in human MT4 cells
Type: toxicity, cell-based
Settings: read-out: Ratio CC50/EC50
Method in brief: as §1
In the case of O=C1Nc2ccc(Cl)cc2[C@@](C#CC2CC2)(C(F)(F)F)O1 [EFAVIRENZ], the selectivity ratio is reported as over 21. With N#Cc1ccc(Nc2cc(Oc3c(F)cc(F)cc3F)c([N+](=O)[O-])cn2)cc1 the selectivity ratio was under 1. With N#Cc1ccc(Nc2cc(Oc3c(Br)cc(Br)cc3Br)c([N+](=O)[O-])cn2)cc1 the selectivity ratio was under 1. Compound N#Cc1ccc(Nc2cc(Oc3c(Cl)cc(Cl)cc3Cl)c([N+](=O)[O-])cn2)cc1 has a selectivity ratio of under 1. With N#Cc1ccc(Nc2cc(Oc3c(Cl)cccc3Cl)c([N+](=O)[O-])cn2)cc1 the selectivity ratio was under 1. For Cc1cccc(C)c1Nc1cc(Nc2ccc(C#N)cc2)ncc1[N+](=O)[O-], the selectivity ratio was under 1. For Cc1cn([C@H]2C[C@H](N=[N+]=[N-])[C@@H](CO)O2)c(=O)[nH]c1=O [ZIDOVUDINE], the selectivity ratio was over 5960. With Cc1cc(Cl)cc(C)c1Oc1cc(Nc2ccc(C#N)cc2)ncc1[N+](=O)[O-] the selectivity ratio was under 1. Compound Cc1cc(C#N)cc(C)c1Oc1cc(Nc2ccc([N+](=O)[O-])cc2)ncc1[N+](=O)[O-] has a selectivity ratio of under 1. In the case of CC(C)Nc1cccnc1N1CCN(C(=O)c2cc3cc(NS(C)(=O)=O)ccc3[nH]2)CC1 [DELAVIRDINE], the selectivity ratio is reported as under 1.

Tested on: not listed separately
Test: Cytotoxicity against human MT4 cells assessed as growth inhibition after 5 days by MTT assay
Type: cell-based
Settings: not given
Method in brief: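 Mock-infected MT-4 cells (6 × 10⁵ cells/mL) were run in parallel triplicate wells with serial fivefold compound dilutions added from 10× stocks and culture medium instead of virus. Viability was measured by MTT at day 5, reading absorbance at 540 and 690 nm.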
With Cc1ccnc2c1NC(=O)c1cccnc1N2C1CC1 [NEVIRAPINE] the CC50 at 120 h was over 15 µM. For O=C1Nc2ccc(Cl)cc2[C@@](C#CC2CC2)(C(F)(F)F)O1 [EFAVIRENZ], the CC50 at 120 h was over 6.34 µM. Compound N#Cc1ccc(Nc2cc(Oc3c(F)cc(F)cc3F)c([N+](=O)[O-])cn2)cc1 has a CC50 at 120 h of 3.54 µM. In the case of N#Cc1ccc(Nc2cc(Oc3c(Br)cc(Br)cc3Br)c([N+](=O)[O-])cn2)cc1, the CC50 at 120 h is reported as 7.49 µM. Work on N#Cc1ccc(Nc2cc(Oc3c(Cl)cc(Cl)cc3Cl)c([N+](=O)[O-])cn2)cc1 yielded a CC50 at 120 h of 16.2 µM. In the case of N#Cc1ccc(Nc2cc(Oc3c(Cl)cccc3Cl)c([N+](=O)[O-])cn2)cc1, the CC50 at 120 h is reported as 27.7 µM. Compound Cc1cccc(C)c1Nc1cc(Nc2ccc(C#N)cc2)ncc1[N+](=O)[O-] has a CC50 at 120 h of 12.8 µM. In the case of Cc1cn([C@H]2C[C@H](N=[N+]=[N-])[C@@H](CO)O2)c(=O)[nH]c1=O [ZIDOVUDINE], the CC50 at 120 h is reported as over 93.5 µM. Cc1cc(Cl)cc(C)c1Oc1cc(Nc2ccc(C#N)cc2)ncc1[N+](=O)[O-] showed a CC50 at 120 h of 11.1 µM. In the case of Cc1cc(C#N)cc(C)c1Oc1cc(Nc2ccc([N+](=O)[O-])cc2)ncc1[N+](=O)[O-], the CC50 at 120 h is reported as 141 µM. CC(C)Nc1cccnc1N1CCN(C(=O)c2cc3cc(NS(C)(=O)=O)ccc3[nH]2)CC1 [DELAVIRDINE] showed a CC50 at 120 h of over 36.2 µM.

Tested on: Human immunodeficiency virus 2
Test: Antiviral activity against HIV-2 ROD infected in human MT4 cells assessed as protection against virus-induced cytopathogenicity after 5 days by MTT assay
Type: functional, organism-based
Settings: Human immunodeficiency virus 2, ISOLATE ROD, MT4, 120 h
Method in brief: (§2)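 Compounds added at the start as 10× stocks to triplicate wells, then serially diluted fivefold. Virus stock at […] CCID50 was added to MT-4 cells resuspended at 6 × 10⁵ cells/mL. Viability was read by MTT reduction to formazan five days post-infection, with absorbance measured at 540 and 690 nm. EC50 is the concentration protecting against virus-induced cytopathicity.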
With N#Cc1ccc(Nc2cc(Oc3c(F)cc(F)cc3F)c([N+](=O)[O-])cn2)cc1 the EC50 was over 3.54 µM. Compound N#Cc1ccc(Nc2cc(Oc3c(Br)cc(Br)cc3Br)c([N+](=O)[O-])cn2)cc1 has an EC50 of over 7.49 µM. In the case of N#Cc1ccc(Nc2cc(Oc3c(Cl)cc(Cl)cc3Cl)c([N+](=O)[O-])cn2)cc1, the EC50 is reported as over 16.2 µM. N#Cc1ccc(Nc2cc(Oc3c(Cl)cccc3Cl)c([N+](=O)[O-])cn2)cc1 gave an EC50 of over 27.7 µM. With Cc1cccc(C)c1Nc1cc(Nc2ccc(C#N)cc2)ncc1[N+](=O)[O-] the EC50 was over 12.8 µM. With Cc1cn([C@H]2C[C@H](N=[N+]=[N-])[C@@H](CO)O2)c(=O)[nH]c1=O [ZIDOVUDINE] the EC50 was 0.012 µM. Cc1cc(Cl)cc(C)c1Oc1cc(Nc2ccc(C#N)cc2)ncc1[N+](=O)[O-] showed an EC50 of over 11.1 µM. Work on Cc1cc(C#N)cc(C)c1Oc1cc(Nc2ccc([N+](=O)[O-])cc2)ncc1[N+](=O)[O-] yielded an EC50 of over 141 µM.

Tested on: Human immunodeficiency virus 1
Test: Antiviral activity against HIV-1 RES056 harboring reverse transcriptase K103N/Y181C double mutant infected in human MT4 cells assessed as protection against virus-induced cytopathogenicity after 5 days by MTT assay
Type: functional, organism-based
Settings: Human immunodeficiency virus 1, RES056, MT4, 120 h
Method in brief: as §1
For Cc1ccnc2c1NC(=O)c1cccnc1N2C1CC1 [NEVIRAPINE], the EC50 was 4.09 µM. With O=C1Nc2ccc(Cl)cc2[C@@](C#CC2CC2)(C(F)(F)F)O1 [EFAVIRENZ] the EC50 was 0.32 µM. Work on N#Cc1ccc(Nc2cc(Oc3c(F)cc(F)cc3F)c([N+](=O)[O-])cn2)cc1 yielded an EC50 of over 3.54 µM. N#Cc1ccc(Nc2cc(Oc3c(Br)cc(Br)cc3Br)c([N+](=O)[O-])cn2)cc1 gave an EC50 of over 7.49 µM. Compound N#Cc1ccc(Nc2cc(Oc3c(Cl)cc(Cl)cc3Cl)c([N+](=O)[O-])cn2)cc1 has an EC50 of over 16.2 µM. With N#Cc1ccc(Nc2cc(Oc3c(Cl)cccc3Cl)c([N+](=O)[O-])cn2)cc1 the EC50 was over 27.7 µM. With Cc1cccc(C)c1Nc1cc(Nc2ccc(C#N)cc2)ncc1[N+](=O)[O-] the EC50 was over 12.8 µM. Work on Cc1cn([C@H]2C[C@H](N=[N+]=[N-])[C@@H](CO)O2)c(=O)[nH]c1=O [ZIDOVUDINE] yielded an EC50 of 0.016 µM. Work on Cc1cc(Cl)cc(C)c1Oc1cc(Nc2ccc(C#N)cc2)ncc1[N+](=O)[O-] yielded an EC50 of over 11.1 µM. With Cc1cc(C#N)cc(C)c1Oc1cc(Nc2ccc([N+](=O)[O-])cc2)ncc1[N+](=O)[O-] the EC50 was over 141 µM. In the case of CC(C)Nc1cccnc1N1CCN(C(=O)c2cc3cc(NS(C)(=O)=O)ccc3[nH]2)CC1 [DELAVIRDINE], the EC50 is reported as over 36.2 µM.

Tested on: Human immunodeficiency virus 1
Test: Antiviral activity against wild type HIV-1 3B infected in human MT4 cells assessed as protection against virus-induced cytopathogenicity after 5 days by MTT assay
Type: functional, organism-based
Settings: Human immunodeficiency virus 1, 3B, MT4, 120 h
Method in brief: as §2
With O=C1Nc2ccc(Cl)cc2[C@@](C#CC2CC2)(C(F)(F)F)O1 [EFAVIRENZ] the EC50 was 0.0057 µM. Work on N#Cc1ccc(Nc2cc(Oc3c(F)cc(F)cc3F)c([N+](=O)[O-])cn2)cc1 yielded an EC50 of 0.72 µM. With N#Cc1ccc(Nc2cc(Oc3c(Br)cc(Br)cc3Br)c([N+](=O)[O-])cn2)cc1 the EC50 was 0.11 µM. N#Cc1ccc(Nc2cc(Oc3c(Cl)cc(Cl)cc3Cl)c([N+](=O)[O-])cn2)cc1 showed an EC50 of 0.17 µM. In the case of N#Cc1ccc(Nc2cc(Oc3c(Cl)cccc3Cl)c([N+](=O)[O-])cn2)cc1, the EC50 is reported as 0.62 µM. Cc1cccc(C)c1Nc1cc(Nc2ccc(C#N)cc2)ncc1[N+](=O)[O-] showed an EC50 of over 12.8 µM. Compound Cc1cc(Cl)cc(C)c1Oc1cc(Nc2ccc(C#N)cc2)ncc1[N+](=O)[O-] has an EC50 of 0.16 µM. Work on Cc1cc(C#N)cc(C)c1Oc1cc(Nc2ccc([N+](=O)[O-])cc2)ncc1[N+](=O)[O-] yielded an EC50 of 0.72 µM. Compound CC(C)Nc1cccnc1N1CCN(C(=O)c2cc3cc(NS(C)(=O)=O)ccc3[nH]2)CC1 [DELAVIRDINE] has an EC50 of 0.51 µM.
